As a reminder, the MIC is the lowest concentration found to suppress growth. Usually IC50 stands for the midpoint of a concentration-inhibition curve.

The results in this text go back to ChEMBL document CHEMBL1138578, “Synthesis and antibacterial activity of nitroaryl thiadiazole-gatifloxacin hybrids” (Eur J Med Chem, 2009).

In brackets after ≈: the same amount, converted by molar mass.

One test deals with Klebsiella pneumoniae. The test is described as follows: Antibacterial activity against Klebsiella pneumoniae ATCC 10031 after 18 hrs by conventional agar dilution method. It is filed as functional. As to conditions: ATCC 10031, 18 h. The method, boiled down: (§1)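 Twofold dilutions in DMSO (1 mL) mixed into molten Mueller–Hinton agar (19 mL) at 50 °C. Inocula adjusted at 600 nm to about 0.5 McFarland (1.5 × 10⁸ CFU/mL), then diluted in 0.85% saline to 10⁷ CFU/mL. Plates spot-inoculated at 10⁴ CFU/spot and incubated 35–37 °C for 18 h. MIC is the lowest concentration giving no visible growth. DMSO-only control plates included.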
In general terms: In agar dilution the substance is mixed into plates at graded concentrations.

The next test deals with Micrococcus luteus. The test is described as follows: Antibacterial activity against Micrococcus luteus ATCC 1110 after 18 hrs by conventional agar dilution method. Format: functional. As to conditions: ATCC 1110, 18 h. The essentials:
as §1

In another test the test system is Escherichia coli. Nature of the test: Antibacterial activity against Escherichia coli ATCC 25922 after 18 hrs by conventional agar dilution method. As to conditions: ATCC 25922, 18 h. Format: functional. The essentials:
as §1

The test system of a further test is Staphylococcus aureus. The test is described as follows: Antibacterial activity against Staphylococcus aureus ATCC 25923 after 18 hrs by conventional agar dilution method. It is filed as functional. Conditions: ATCC 25923, 18 h. The method, boiled down:
as §1

Test [1] concerns Salmonella enterica subsp. enterica serovar Typhi str. CT18. Nature of the test: Antibacterial activity against Salmonella typhi ATCC 19430 after 18 hrs by conventional agar dilution method. Format: functional. Conditions: ATCC 19430, 18 h. The method, boiled down: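 Twofold dilutions in DMSO mixed into molten Mueller–Hinton agar at 50 °C. Inoculum adjusted at 600 nm to about 0.5 McFarland (1.5 ×10⁸ CFU/mL), then diluted in 0.85% saline to 10⁷ CFU/mL. Plates spot-inoculated at 10⁴ CFU/spot and incubated at 35–37 °C for 18 h. MIC taken as the lowest concentration with no visible growth. DMSO solvent control run at matching dilutions.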

The next test has as its system Bacillus subtilis. Nature of the test: Antibacterial activity against Bacillus subtilis ATCC 6051 after 18 hrs by conventional agar dilution method. It is filed as functional. As to conditions: ATCC 6051, 18 h. The method, boiled down: as §1
The next test relates to Serratia marcescens. The test is described as follows: Antibacterial activity against Serratia marcescens PTCC 1111 after 18 hrs by conventional agar dilution method. Format: functional. As to conditions: PTCC 1111, 18 h. The essentials:
as §1

In the next test the test system is Pseudomonas aeruginosa. Nature of the test: Antibacterial activity against Pseudomonas aeruginosa ATCC 27853 after 18 hrs by conventional agar dilution method. It is filed as functional. As to conditions: ATCC 27853, 18 h. The method, boiled down:
as §1

Another test concerns Shigella flexneri. The test is described as follows: Antibacterial activity against Shigella flexneri NCTC 8516 after 18 hrs by conventional agar dilution method. It is filed as functional. As to conditions: NCTC 8516, 18 h. The method, boiled down:
as §1

The subject of the next test is Streptococcus pneumoniae. Nature of the test: Antibacterial activity against Streptococcus pneumoniae ATCC 1240 after 18 hrs by conventional agar dilution method. Format: functional. As to conditions: ATCC 1240, 18 h. The essentials: as §1
The subject of another test is Enterococcus faecalis. The test is described as follows: Antibacterial activity against Enterococcus faecalis NCTC 6013 after 18 hrs by conventional agar dilution method. It is filed as functional. Conditions: NCTC 6013, 18 h. The method, boiled down: as §1
A short description of test [2]: Cytotoxicity against mouse NIH/3T3 cells after 72 hrs by MTT assay. Format: cell-based. Conditions: NIH3T3, 72 h. The essentials: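 Exponential-phase NIH/3T3 fibroblasts trypsinized and diluted in complete medium to 5 × 10⁴ cells/mL, then plated in 96-well plates. Serial compound dilutions added, each in triplicate, with cell-only wells as the viability control. Incubation 72 h, then MTT (5 mg/mL solution) added for 1 h and the medium replaced for colorimetric read-out.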
In general terms: Formazan colour is commonly taken as a measure of viable cells.

The test system of test [3] is Staphylococcus epidermidis. The test is described as follows: Antibacterial activity against Staphylococcus epidermidis ATCC 4940 after 18 hrs by conventional agar dilution method. It is filed as functional. Conditions: ATCC 4940, 18 h. The method, boiled down:
as §1

Consider `COc1c(N2CCN(c3nnc(-c4ccc([N+](=O)[O-])s4)s3)C(C)C2)c(F)cc2c(=O)c(C(=O)O)cn(C3CC3)c12` (stereo unspecified), for which the MIC in the test on Klebsiella pneumoniae was found to be 16 µg/mL (≈ 27.3 µM); with Micrococcus luteus it was 4 µg/mL (≈ 6.82 µM); in the test on Escherichia coli it was 32 µg/mL (≈ 54.5 µM); in the test on Staphylococcus aureus, 0.5 µg/mL (≈ 0.852 µM); in test [1], 1 µg/mL (≈ 1.7 µM); with Bacillus subtilis, 0.5 µg/mL (≈ 0.852 µM). Further, the MIC was 8 µg/mL (≈ 13.6 µM) against Serratia marcescens; above 64 µg/mL against Pseudomonas aeruginosa; 1 µg/mL (≈ 1.7 µM) against Shigella flexneri; 0.25 µg/mL (≈ 0.426 µM) with Streptococcus pneumoniae; 2 µg/mL (≈ 3.41 µM) with Enterococcus faecalis; 0.125 µg/mL (≈ 0.213 µM) in [3]. Moreover, it took 243 µM to reach half-maximal inhibition in test [2] (IC50).

`COc1c(N2CCN(c3nnc(-c4ccccc4[N+](=O)[O-])s3)C(C)C2)c(F)cc2c(=O)c(C(=O)O)cn(C3CC3)c12` (stereo unspecified): the MIC against Klebsiella pneumoniae amounted to 64 µg/mL (≈ 110 µM); against Micrococcus luteus it was 0.5 µg/mL (≈ 0.861 µM); in the test with Escherichia coli it was 16 µg/mL (≈ 27.6 µM); against Staphylococcus aureus it was 32 µg/mL (≈ 55.1 µM); in test [1], 16 µg/mL (≈ 27.6 µM); in the test with Bacillus subtilis it was 0.0625 µg/mL (≈ 0.108 µM). Further, the MIC against Serratia marcescens was 16 µg/mL (≈ 27.6 µM); in the test on Pseudomonas aeruginosa, above 64 µg/mL; against Shigella flexneri it was 16 µg/mL (≈ 27.6 µM); against Streptococcus pneumoniae, 0.25 µg/mL (≈ 0.431 µM); with Enterococcus faecalis, 2 µg/mL (≈ 3.44 µM); in [3] it was 0.0625 µg/mL (≈ 0.108 µM). This compound showed an IC50 in test [2] of 168 µM.

For the compound `COc1c(N2CCN(c3nnc(-c4ncc([N+](=O)[O-])n4C)s3)C(C)C2)c(F)cc2c(=O)c(C(=O)O)cn(C3CC3)c12` (stereo unspecified), the MIC in the test on Klebsiella pneumoniae was 0.5 µg/mL (≈ 0.855 µM); against Micrococcus luteus, 2 µg/mL (≈ 3.42 µM); against Escherichia coli, 16 µg/mL (≈ 27.4 µM); in the test on Staphylococcus aureus, 0.0313 µg/mL (≈ 0.0535 µM); in test [1] it was 0.25 µg/mL (≈ 0.428 µM); against Bacillus subtilis, 0.5 µg/mL (≈ 0.855 µM). Further, the MIC in the test on Serratia marcescens was 64 µg/mL (≈ 109 µM); in the test with Pseudomonas aeruginosa, above 64 µg/mL; against Shigella flexneri, 1 µg/mL (≈ 1.71 µM); against Streptococcus pneumoniae it was 1 µg/mL (≈ 1.71 µM); with Enterococcus faecalis, 4 µg/mL (≈ 6.84 µM); in [3] it was 0.5 µg/mL (≈ 0.855 µM). Moreover, the IC50 in [2] is 246 µM.

Take `COc1c(N2CCN(c3nnc(-c4cccc([N+](=O)[O-])c4)s3)C(C)C2)c(F)cc2c(=O)c(C(=O)O)cn(C3CC3)c12` (stereo unspecified): the MIC against Klebsiella pneumoniae is above 64 µg/mL; against Micrococcus luteus, 1 µg/mL (≈ 1.72 µM); in the test with Escherichia coli, above 64 µg/mL; in the test on Staphylococcus aureus, above 64 µg/mL; in [1], above 64 µg/mL; against Bacillus subtilis, 32 µg/mL (≈ 55.1 µM). The MIC against Serratia marcescens is above 64 µg/mL; against Pseudomonas aeruginosa, above 64 µg/mL; in the test on Shigella flexneri it was above 64 µg/mL; in the test with Streptococcus pneumoniae it was 1 µg/mL (≈ 1.72 µM); in the test with Enterococcus faecalis, above 64 µg/mL; in [3], 0.0313 µg/mL (≈ 0.0539 µM). In [2], this compound displayed an IC50 of 161 µM.

Consider `COc1c(N2CCN(c3nnc(-c4ccc([N+](=O)[O-])o4)s3)C(C)C2)c(F)cc2c(=O)c(C(=O)O)cn(C3CC3)c12` (stereo unspecified), for which the MIC against Klebsiella pneumoniae was 1 µg/mL (≈ 1.75 µM); against Micrococcus luteus, 0.125 µg/mL (≈ 0.219 µM); with Escherichia coli, 1 µg/mL (≈ 1.75 µM); in the test on Staphylococcus aureus, 0.125 µg/mL (≈ 0.219 µM); in test [1], 1 µg/mL (≈ 1.75 µM); with Bacillus subtilis it was 0.0039 µg/mL (≈ 0.00684 µM). The MIC is 8 µg/mL (≈ 14 µM) in the test with Serratia marcescens; above 64 µg/mL against Pseudomonas aeruginosa; 0.5 µg/mL (≈ 0.876 µM) against Shigella flexneri; 0.25 µg/mL (≈ 0.438 µM) against Streptococcus pneumoniae; 0.125 µg/mL (≈ 0.219 µM) in the test on Enterococcus faecalis; 0.0078 µg/mL (≈ 0.0137 µM) in [3]. The same compound came in with an IC50 in test [2] of 238 µM.

On to `COc1c(N2CCN(c3nnc(-c4ccc([N+](=O)[O-])cc4)s3)C(C)C2)c(F)cc2c(=O)c(C(=O)O)cn(C3CC3)c12` (stereo unspecified), for which the MIC came to 64 µg/mL (≈ 110 µM) against Klebsiella pneumoniae; 0.25 µg/mL (≈ 0.431 µM) against Micrococcus luteus; 16 µg/mL (≈ 27.6 µM) against Escherichia coli; 32 µg/mL (≈ 55.1 µM) against Staphylococcus aureus; 8 µg/mL (≈ 13.8 µM) in [1]; 0.0313 µg/mL (≈ 0.0539 µM) in the test with Bacillus subtilis. For the same compound, the MIC against Serratia marcescens was 16 µg/mL (≈ 27.6 µM); against Pseudomonas aeruginosa, above 64 µg/mL; with Shigella flexneri, 8 µg/mL (≈ 13.8 µM); against Streptococcus pneumoniae it was 0.0625 µg/mL (≈ 0.108 µM); with Enterococcus faecalis, 1 µg/mL (≈ 1.72 µM); in test [3] it was 0.0625 µg/mL (≈ 0.108 µM). Moreover, the IC50 in test [2] came out at 223 µM.

Take `COc1c(N2CCNC(C)C2)c(F)cc2c(=O)c(C(=O)O)cn(C3CC3)c12` (stereo unspecified) [GATIFLOXACIN]: the MIC with Klebsiella pneumoniae is 0.5 µg/mL (≈ 1.33 µM); in the test on Micrococcus luteus, 1 µg/mL (≈ 2.66 µM); in the test on Escherichia coli, 1 µg/mL (≈ 2.66 µM); against Staphylococcus aureus, 0.25 µg/mL (≈ 0.666 µM); in [1], 0.0625 µg/mL (≈ 0.166 µM); with Bacillus subtilis, 0.5 µg/mL (≈ 1.33 µM). Moreover, the MIC worked out at 0.5 µg/mL (≈ 1.33 µM) against Serratia marcescens; 2 µg/mL (≈ 5.33 µM) with Pseudomonas aeruginosa; 0.0625 µg/mL (≈ 0.166 µM) in the test with Shigella flexneri; 0.25 µg/mL (≈ 0.666 µM) with Streptococcus pneumoniae; 0.5 µg/mL (≈ 1.33 µM) in the test on Enterococcus faecalis; 0.0625 µg/mL (≈ 0.166 µM) in test [3]. This compound also yielded an IC50 in test [2] of 596 µM.
